# Several values for one entry are separate records, joined by “and”; a condition that tells them apart may be missing. Equal entries are not always repeated.
# System: HEK-293T
# Experiment: Multiplex assay against HEK293T;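 for Population Tubulin-Different-Phenotype (%): share of the cells with healthy nuclei that show this phenotype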
# Format: toxicity, cell-based
# Details: human
# Procedure, shortened: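 At seeding, live cells were stained with Hoechst33342, BioTracker Green Microtubule Cytoskeleton Dye, MitoTracker Red and Annexin V Alexa Fluor 680. After compound addition they were imaged on a CQ1 microscope at 37°C and 5% CO2, and CellPathfinder machine-learning gating sorted them into Hoechst high-intensity objects or normal cells, with normal cells further split into healthy, pyknosed or fragmented nuclei and pyknosed cells into mitotic or apoptotic. Tubulin, mitochondrial-mass and membrane-permeability phenotypes are given as per cents of cells with healthy nuclei.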
# [1] = 12 h, 1 µM, compound concentration 1 uM, replicate 1
# [2] = 12 h, 1 µM, compound concentration 1 uM, replicate 2
# [3] = 12 h, 10 µM, compound concentration 10 uM, replicate 1
# [4] = 12 h, 10 µM, compound concentration 10 uM, replicate 2
# [5] = 24 h, 1 µM, compound concentration 1 uM, replicate 1
# [6] = 24 h, 1 µM, compound concentration 1 uM, replicate 2
# [7] = 24 h, 10 µM, compound concentration 10 uM, replicate 1
# [8] = 24 h, 10 µM, compound concentration 10 uM, replicate 2
# [9] = 48 h, 1 µM, compound concentration 1 uM, replicate 1
# [10] = 48 h, 1 µM, compound concentration 1 uM, replicate 2
# [11] = 48 h, 10 µM, compound concentration 10 uM, replicate 1
# [12] = 48 h, 10 µM, compound concentration 10 uM, replicate 2
smiles,measurement,setting,value
Nc1c(C(=O)NCc2ccc(C(=O)NCCCC3CCCCC3)cc2)cnn1-c1ccccc1 [SR-318],Population Apoptotic (%),[1],38% and 53% and 33%
same,Population Fragmented Nuclei (%),[1],11% and 10%
same,Population Healthy Nuclei (%),[1],45% and 28% and 41%
same,Population Hoechst High Intensity Objects (%),[1],13% and 14% and 11%
same,Population Membrane Permeable-Phenotype (%),[1],1%
same,Population Mitochondria Different-Phenotype (%),[1],68% and 75% and 77%
same,Population Mitotic Cells (%),[1],61% and 46% and 66%
same,Population Normal (%),[1],86% and 85% and 88%
same,Population Pyknosed Nuclei (%),[1],45% and 60% and 48%
same,Population Tubulin-Different-Phenotype (%),[1],37% and 47% and 50%
same,Total Cell Count,[1],564 and 341 and 583
same,Population Apoptotic (%),[2],8% and 14% and 10%
same,Population Fragmented Nuclei (%),[2],9% and 6%
same,Population Healthy Nuclei (%),[2],39% and 42% and 51%
same,Population Hoechst High Intensity Objects (%),[2],4% and 5% and 2%
same,Population Membrane Permeable-Phenotype (%),[2],8% and 6% and 4%
same,Population Mitochondria Different-Phenotype (%),[2],22% and 14% and 17%
same,Population Mitotic Cells (%),[2],91% and 85% and 89%
same,Population Normal (%),[2],95% and 94% and 97%
same,Population Pyknosed Nuclei (%),[2],51% and 47% and 41%
same,Population Tubulin-Different-Phenotype (%),[2],18% and 20% and 15%
same,Total Cell Count,[2],208 and 203 and 249
same,Population Apoptotic (%),[3],43% and 67% and 60%
same,Population Fragmented Nuclei (%),[3],13% and 17% and 12%
same,Population Healthy Nuclei (%),[3],21% and 14% and 18%
same,Population Hoechst High Intensity Objects (%),[3],16% and 13% and 15%
same,Population Membrane Permeable-Phenotype (%),[3],5% and 2% and 1%
same,Population Mitochondria Different-Phenotype (%),[3],97% and 100% and 94%
same,Population Mitotic Cells (%),[3],56% and 32% and 39%
same,Population Normal (%),[3],83% and 86% and 84%
same,Population Pyknosed Nuclei (%),[3],64% and 68%
same,Population Tubulin-Different-Phenotype (%),[3],90% and 89% and 92%
same,Total Cell Count,[3],492 and 305 and 342
same,Population Apoptotic (%),[4],42% and 40% and 53%
same,Population Fragmented Nuclei (%),[4],2% and 5%
same,Population Healthy Nuclei (%),[4],31% and 23%
same,Population Hoechst High Intensity Objects (%),[4],6% and 3%
same,Population Membrane Permeable-Phenotype (%),[4],7% and 4%
same,Population Mitochondria Different-Phenotype (%),[4],82% and 78% and 79%
same,Population Mitotic Cells (%),[4],57% and 59% and 46%
same,Population Normal (%),[4],93% and 96%
same,Population Pyknosed Nuclei (%),[4],66% and 62% and 70%
same,Population Tubulin-Different-Phenotype (%),[4],78% and 84%
same,Total Cell Count,[4],272 and 248 and 191
same,Population Apoptotic (%),[5],42% and 41% and 52%
same,Population Fragmented Nuclei (%),[5],12% and 10% and 16%
same,Population Healthy Nuclei (%),[5],40% and 46% and 27%
same,Population Hoechst High Intensity Objects (%),[5],15% and 12%
same,Population Membrane Permeable-Phenotype (%),[5],3% and 1% and 5%
same,Population Mitochondria Different-Phenotype (%),[5],71% and 56% and 69%
same,Population Mitotic Cells (%),[5],57% and 58% and 47%
same,Population Normal (%),[5],84% and 87%
same,Population Pyknosed Nuclei (%),[5],46% and 43% and 55%
same,Population Tubulin-Different-Phenotype (%),[5],48% and 34% and 54%
same,Total Cell Count,[5],634 and 591 and 363
same,Population Apoptotic (%),[6],11% and 13% and 5%
same,Population Fragmented Nuclei (%),[6],5% and 9% and 6%
same,Population Healthy Nuclei (%),[6],64% and 62% and 70%
same,Population Hoechst High Intensity Objects (%),[6],2%
same,Population Membrane Permeable-Phenotype (%),[6],7%
same,Population Mitochondria Different-Phenotype (%),[6],14% and 23% and 18%
same,Population Mitotic Cells (%),[6],88% and 86% and 94%
same,Population Normal (%),[6],97%
same,Population Pyknosed Nuclei (%),[6],30% and 27% and 22%
same,Population Tubulin-Different-Phenotype (%),[6],22% and 26% and 15%
same,Total Cell Count,[6],245 and 241 and 330
same,Population Apoptotic (%),[7],50% and 60% and 64%
same,Population Fragmented Nuclei (%),[7],18% and 20%
same,Population Healthy Nuclei (%),[7],22% and 16% and 17%
same,Population Hoechst High Intensity Objects (%),[7],19% and 15% and 14%
same,Population Membrane Permeable-Phenotype (%),[7],0%
same,Population Mitochondria Different-Phenotype (%),[7],98% and 97% and 96%
same,Population Mitotic Cells (%),[7],49% and 39% and 35%
same,Population Normal (%),[7],80% and 84% and 85%
same,Population Pyknosed Nuclei (%),[7],58% and 63% and 61%
same,Population Tubulin-Different-Phenotype (%),[7],94% and 86% and 90%
same,Total Cell Count,[7],489 and 314 and 331
same,Population Apoptotic (%),[8],61% and 57% and 59%
same,Population Fragmented Nuclei (%),[8],6% and 3%
same,Population Healthy Nuclei (%),[8],42% and 47% and 50%
same,Population Hoechst High Intensity Objects (%),[8],4% and 5%
same,Population Membrane Permeable-Phenotype (%),[8],3% and 1% and 2%
same,Population Mitochondria Different-Phenotype (%),[8],90% and 89% and 87%
same,Population Mitotic Cells (%),[8],38% and 42% and 40%
same,Population Normal (%),[8],95% and 94%
same,Population Pyknosed Nuclei (%),[8],50% and 49% and 46%
same,Population Tubulin-Different-Phenotype (%),[8],93%
same,Total Cell Count,[8],222 and 291 and 281
same,Population Apoptotic (%),[9],50% and 32% and 31%
same,Population Fragmented Nuclei (%),[9],17% and 13% and 15%
same,Population Healthy Nuclei (%),[9],35% and 64% and 52%
same,Population Hoechst High Intensity Objects (%),[9],15% and 9% and 12%
same,Population Membrane Permeable-Phenotype (%),[9],0%
same,Population Mitochondria Different-Phenotype (%),[9],46% and 27% and 47%
same,Population Mitotic Cells (%),[9],50% and 67% and 68%
same,Population Normal (%),[9],84% and 90% and 87%
same,Population Pyknosed Nuclei (%),[9],46% and 21% and 32%
same,Population Tubulin-Different-Phenotype (%),[9],28% and 25% and 40%
same,Total Cell Count,[9],384 and 851 and 794
same,Population Apoptotic (%),[10],20% and 10% and 15%
same,Population Fragmented Nuclei (%),[10],7% and 9% and 3%
same,Population Healthy Nuclei (%),[10],82% and 81%
same,Population Hoechst High Intensity Objects (%),[10],4%
same,Population Membrane Permeable-Phenotype (%),[10],3% and 1%
same,Population Mitochondria Different-Phenotype (%),[10],9% and 7% and 13%
same,Population Mitotic Cells (%),[10],79% and 89% and 84%
same,Population Normal (%),[10],95%
same,Population Pyknosed Nuclei (%),[10],10% and 9% and 15%
same,Population Tubulin-Different-Phenotype (%),[10],24% and 17% and 22%
same,Total Cell Count,[10],386 and 610 and 321
same,Population Apoptotic (%),[11],68% and 72% and 52%
same,Population Fragmented Nuclei (%),[11],28% and 25%
same,Population Healthy Nuclei (%),[11],22% and 19% and 26%
same,Population Hoechst High Intensity Objects (%),[11],13% and 18% and 16%
same,Population Membrane Permeable-Phenotype (%),[11],0%
same,Population Mitochondria Different-Phenotype (%),[11],98% and 96% and 95%
same,Population Mitotic Cells (%),[11],31% and 27% and 47%
same,Population Normal (%),[11],86% and 81% and 84%
same,Population Pyknosed Nuclei (%),[11],48% and 55%
same,Population Tubulin-Different-Phenotype (%),[11],98% and 94% and 82%
same,Total Cell Count,[11],329 and 319 and 500
same,Population Apoptotic (%),[12],66%
same,Population Fragmented Nuclei (%),[12],5% and 7% and 8%
same,Population Healthy Nuclei (%),[12],69% and 65% and 61%
same,Population Hoechst High Intensity Objects (%),[12],3% and 6%
same,Population Membrane Permeable-Phenotype (%),[12],2% and 1%
same,Population Mitochondria Different-Phenotype (%),[12],85% and 90% and 93%
same,Population Mitotic Cells (%),[12],33%
same,Population Normal (%),[12],96% and 93%
same,Population Pyknosed Nuclei (%),[12],25% and 26% and 30%
same,Population Tubulin-Different-Phenotype (%),[12],95%
same,Total Cell Count,[12],373 and 318 and 253

# — ChEMBL document CHEMBL4689842, “EUbOPEN Chemogenomics Library wave 1” (2021)
